Results on one molecule are retold here after ChEMBL document CHEMBL2169822, “Discovery and optimization of 1,3,4-trisubstituted-pyrazolone derivatives as novel, potent, and nonsteroidal farnesoid X receptor (FXR) selective antagonists” (J Med Chem, 2012).

Calls of active or inactive are those of the source. The calls are words filed in the database; no cut-off is given here. Where only a bound is given, the exact number is not on record here.

In data set [1] the test system is HEK-293T. Nature of the data set: Agonist activity at FXRalpha/RXRalpha expressed in HEK293T cells co-expressing GAL4 DBD after 18 hrs by luciferase based transactivation assay. The class given is functional, cell-based. As to conditions: Homo sapiens. Put shortly:
(§1)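 FXR transactivation in HEK293T cells transiently transfected with pcDNA3.1-FXRα, pcDNA3.1-RXRα, pGL3-FXRE-Luc and pRL-SV40 Renilla vector. Medium was replaced 6 h after transfection with medium holding compound at varied concentrations, with or without 20 μM CDCA, for 18 h. Read-out was dual-luciferase. Three independent experiments.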

A short description of data set [2]: Oral bioavailability in Sprague-Dawley rat at 50 mg/kg by LC-MS/MS analysis. The class given is ADME, organism-based. Particulars: in vivo.
In data set [3] the target is T1, Bile acid receptor (Homo sapiens) (UniProt Q96RI1).
T1 sequence (whole entry): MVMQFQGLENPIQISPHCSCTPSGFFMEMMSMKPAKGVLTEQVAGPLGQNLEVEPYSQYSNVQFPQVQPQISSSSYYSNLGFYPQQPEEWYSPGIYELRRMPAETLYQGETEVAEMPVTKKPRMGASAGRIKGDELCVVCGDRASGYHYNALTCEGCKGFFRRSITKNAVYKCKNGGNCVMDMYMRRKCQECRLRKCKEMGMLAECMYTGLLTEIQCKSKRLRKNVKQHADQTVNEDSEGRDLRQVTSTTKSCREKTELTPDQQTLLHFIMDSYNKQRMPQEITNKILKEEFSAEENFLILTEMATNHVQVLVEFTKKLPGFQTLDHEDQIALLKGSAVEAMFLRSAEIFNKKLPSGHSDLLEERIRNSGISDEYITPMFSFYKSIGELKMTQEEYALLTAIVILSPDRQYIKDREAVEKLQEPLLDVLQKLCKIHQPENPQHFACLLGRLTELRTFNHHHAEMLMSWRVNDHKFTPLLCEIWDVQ
The experiment in a line: Antagonist activity at human FXR in human HepG2 cells assessed as reduction in cholesterol level at 10 uM after 24 hrs. The class given is functional, cell-based. Put shortly:
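HepG2 cells were serum-starved overnight in FBS-free DMEM, then given DMSO or compound for 24 h in serum-free DMEM. Cells were lysed in RIPA buffer, sonicated on ice and centrifuged at 12000 rpm, 4 °C. Triglyceride and total cholesterol in the cleared lysate were measured by kits, with total protein by BCA. At least three experiments.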

The test system of a further data set is Mus musculus. The experiment in a line: Reduction of hepatic cholesterol level in cholesterol-fed C57BL/6 mouse administered orally after 10 days. The class given is functional, organism-based. Put shortly:
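Male C57BL/6 mice, 8–12 weeks old, were randomized into five groups of nine. Control mice had ground chow; the other groups had chow with 2% cholesterol. Compound (50 or 100 mg/kg) or reference (100 mg/kg) was suspended in 0.5% CMC-Na and given by oral gavage; control and vehicle mice got 0.5% CMC-Na. Serum and hepatic triglyceride and total cholesterol were measured.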

The nature of data set [4]: Agonist activity at GST tagged human recombinant FXRalphaLBD expressed in Escherichia coli BL21 cells assessed as SRC-1 co-activator association at 40 uM after 30 mins by HTRF assay. The class given is functional. Put shortly:
(§2)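 HTRF coactivator recruitment: 10 nM GST-human FXRαLBD (residues 238–473, E. coli BL21(DE3)), 0.83 nM anti-GST-Eu cryptate, 100 nM biotin-SRC1 peptide, 41.75 nM SA/XL665. Buffer was 50 mM Hepes pH 7.0, 125 mM KF, 0.125% CHAPS, 0.05% dry milk. Compound alone or with CDCA, 30 min at room temperature. Signal was 1000×(668/620 nm). Primary screen at 40 μM; IC50 as mean ± SE, three experiments.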
Background: In TR-FRET formats the signal depends on donor and acceptor labels being close together.

For data set [5], the system named is HEK-293T. The experiment in a line: Antagonist activity at FXRalpha/RXRalpha expressed in HEK293T cells co-expressing GAL4 DBD assessed as inhibition of CDCA-induced transactivation at 40 uM after 18 hrs by luciferase reporter gene assay. Particulars: Homo sapiens. The data set is classed as functional, cell-based. Put shortly:
as §1
(A reporter such as luciferase makes a cellular process visible.)

Data set [6] is described as follows: Antagonist activity at GST-tagged human recombinant FXRalphaLBD expressed in Escherichia coli BL21 cells assessed as inhibition of CDCA-induced SRC-1 co-activator association at 40 uM by HTRF assay. The class given is functional. The procedure, abridged: as §2
Data set [7] concerns the target T2, Peroxisome proliferator-activated receptor gamma (Homo sapiens) (UniProt P37231).
T2 sequence (whole entry): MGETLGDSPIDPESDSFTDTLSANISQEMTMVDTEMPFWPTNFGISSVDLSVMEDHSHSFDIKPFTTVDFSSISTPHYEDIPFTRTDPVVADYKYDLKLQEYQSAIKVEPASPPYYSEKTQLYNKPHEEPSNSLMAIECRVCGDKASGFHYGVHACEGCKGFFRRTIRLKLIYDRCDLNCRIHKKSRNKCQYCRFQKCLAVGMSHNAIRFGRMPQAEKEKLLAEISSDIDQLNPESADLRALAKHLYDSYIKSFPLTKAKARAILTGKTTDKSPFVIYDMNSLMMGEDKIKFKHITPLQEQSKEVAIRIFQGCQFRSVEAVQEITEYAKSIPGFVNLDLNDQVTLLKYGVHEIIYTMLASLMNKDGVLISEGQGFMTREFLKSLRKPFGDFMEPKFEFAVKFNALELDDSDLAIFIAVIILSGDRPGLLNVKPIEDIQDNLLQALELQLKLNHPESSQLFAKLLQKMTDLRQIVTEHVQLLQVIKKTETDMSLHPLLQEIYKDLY
Nature of the data set: Agonist activity at recombinant PPARgamma LBD expressed in HEK293T cells co-expressing GAL4 DBD at 20 uM by transactivation assay. As to conditions: HEK-293T. The data set is classed as functional, cell-based. The procedure, abridged: (§3)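 One-hybrid assay in HEK293T cells cotransfected with a Gal4 DBD–NR-LBD fusion (RXRα, LXRα, GR, PR, PPARδ or PPARγ) plus UAS-TK-Luc reporter. Compound was 20 μM, given alone or with agonist: 9cRA 0.1 μM (RXRα), TO901317 0.5 μM (LXRα), dexamethasone 50 nM (GR), progesterone 100 nM (PR), GW1516 10 μM (PPARδ), rosiglitazone 10 μM (PPARγ). Luciferase read-out; three independent experiments.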

Data set [8] deals with T3, Retinoic acid receptor RXR-alpha (Homo sapiens) (UniProt P19793).
T3 sequence (whole entry): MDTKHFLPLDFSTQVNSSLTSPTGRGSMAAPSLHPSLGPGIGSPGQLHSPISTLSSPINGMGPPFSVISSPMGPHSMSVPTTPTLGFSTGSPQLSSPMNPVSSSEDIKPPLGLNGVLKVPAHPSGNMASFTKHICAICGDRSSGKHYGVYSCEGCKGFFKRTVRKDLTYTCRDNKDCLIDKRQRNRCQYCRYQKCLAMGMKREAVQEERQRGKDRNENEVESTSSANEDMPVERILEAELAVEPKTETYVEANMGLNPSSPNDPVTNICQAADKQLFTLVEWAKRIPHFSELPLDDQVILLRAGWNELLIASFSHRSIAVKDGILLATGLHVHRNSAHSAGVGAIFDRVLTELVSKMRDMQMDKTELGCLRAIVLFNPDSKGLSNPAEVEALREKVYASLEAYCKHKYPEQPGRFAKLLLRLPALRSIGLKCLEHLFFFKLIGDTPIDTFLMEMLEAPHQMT
The experiment in a line: Agonist activity at recombinant RXRalphaLBD expressed in HEK293T cells co-expressing GAL4 DBD at 20 uM by transactivation assay. Particulars: HEK-293T. The data set is classed as functional, cell-based. The procedure, abridged:
as §3

Consider `COc1cc(/C=C2\C(=O)N(c3cccc([N+](=O)[O-])c3)N=C2c2ccccc2)ccc1O`, for which the outcome (in the data set with HEK-293T [1]; in data set [8]) was inactive. In addition, the bioavailability in [2] was below 5%. Also, the inhibition in data set [3] turned out to be 27.1%. In addition, the Activity entry is “Dose-dependent effect” with Mus musculus, below 5% in data set [4] and below 15.2% in data set [7]. The inhibition result with HEK-293T [5] was “Active”. The inhibition at 40 µM in data set [6] was 70.4%.

Broadly, the bioavailability is dose-corrected exposure relative to a reference, in per cent. Read a high bioavailability as much systemic uptake. The term inhibition denotes how much of the control response was suppressed.
